The source made the active and inactive calls. No cut-off for these calls is given here. Bounds are passed on as bounds.

Assay [1] relates to MCF7. Description: Induction of apoptosis in human MCF7 cells assessed as late apoptotic cells at 0.8 uM incubated for 48 hrs by annexin V-FITC and propidium iodide staining based flow cytometry analysis (reference value: 9.2 %). The assay is classed as functional.
Assay [2] relates to L02. Description: Cytotoxicity against human L02 cells assessed as reduction in cell viability incubated for 72 hrs by SRB assay. The assay is classed as cell-based. The following applies: L02, 72 h. Summed up:
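Normal cells exposed to a range of compound concentrations for 72 h at 37 °C in 5% CO₂. Cells TCA-fixed and viability read by SRB protein staining, normalized to day-0 and negative-control OD. IC50 from non-linear regression; values are means of triplicate measurements.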

Assay [3] relates to MCF7. Description: Induction of apoptosis in human MCF7 cells assessed as nuclear fragmentation at 0.2 to 0.8 uM incubated for 48 hrs by Hoechst 33342 staining based fluorescence microscopic analysis. The assay is classed as functional, cell-based. The following applies: dose microM 0.2-0.8, time 48.0 hrs. Summed up: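 MCF-7 cells seeded at 2×10⁵ per well in 6-well plates and allowed to settle 12 h. Treated 48 h, with medium-only controls. Stained with Hoechst 33342 for 30 min, washed, and nuclear morphology imaged by fluorescence microscopy.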

In assay [4] the test system is MCF7. Nature of the assay: Induction of apoptosis in human MCF7 cells assessed as late apoptotic cells at 0.4 uM incubated for 48 hrs by annexin V-FITC and propidium iodide staining based flow cytometry analysis (reference value: 9.2 %). The assay is classed as functional.
The subject of assay [5] is MCF7. Nature of the assay: Induction of apoptosis in human MCF7 cells assessed as viable cells at 0.8 uM incubated for 48 hrs by annexin V-FITC and propidium iodide staining based flow cytometry analysis (reference value: 87.7 %). The assay is classed as functional. The following applies: read-out: Activity.
For assay [6], the system named is MCF7. Nature of the assay: Induction of apoptosis in human MCF7 cells assessed as necrotic cells at 0.2 uM incubated for 48 hrs by annexin V-FITC and propidium iodide staining based flow cytometry analysis (reference value: 0.3 %). The assay is classed as functional.
The target in assay [7] is Epidermal growth factor receptor (Homo sapiens, UniProt P00533). Description: Inhibition of EGFR (unknown origin) using FAM-labeled peptide as substrate incubated for 10 mins followed by substrate addition and measured after 1 hr by mobility shift assay. The method, boiled down: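 Mobility shift assay in 50 mM HEPES pH 7.5, 10 mM MgCl₂, 2 mM DTT, 0.0015% Brij35. Compound in 10-point DMSO dilution, run in duplicate. Enzyme preincubated with compound 10 min at room temperature. FAM-labeled peptide and ATP then added and reaction run at 28 °C for 1 h. Stopped with EDTA buffer; conversion turned into percent inhibition and fitted to a Hill equation for IC50.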
Sequence of Epidermal growth factor receptor (P00533 whole entry): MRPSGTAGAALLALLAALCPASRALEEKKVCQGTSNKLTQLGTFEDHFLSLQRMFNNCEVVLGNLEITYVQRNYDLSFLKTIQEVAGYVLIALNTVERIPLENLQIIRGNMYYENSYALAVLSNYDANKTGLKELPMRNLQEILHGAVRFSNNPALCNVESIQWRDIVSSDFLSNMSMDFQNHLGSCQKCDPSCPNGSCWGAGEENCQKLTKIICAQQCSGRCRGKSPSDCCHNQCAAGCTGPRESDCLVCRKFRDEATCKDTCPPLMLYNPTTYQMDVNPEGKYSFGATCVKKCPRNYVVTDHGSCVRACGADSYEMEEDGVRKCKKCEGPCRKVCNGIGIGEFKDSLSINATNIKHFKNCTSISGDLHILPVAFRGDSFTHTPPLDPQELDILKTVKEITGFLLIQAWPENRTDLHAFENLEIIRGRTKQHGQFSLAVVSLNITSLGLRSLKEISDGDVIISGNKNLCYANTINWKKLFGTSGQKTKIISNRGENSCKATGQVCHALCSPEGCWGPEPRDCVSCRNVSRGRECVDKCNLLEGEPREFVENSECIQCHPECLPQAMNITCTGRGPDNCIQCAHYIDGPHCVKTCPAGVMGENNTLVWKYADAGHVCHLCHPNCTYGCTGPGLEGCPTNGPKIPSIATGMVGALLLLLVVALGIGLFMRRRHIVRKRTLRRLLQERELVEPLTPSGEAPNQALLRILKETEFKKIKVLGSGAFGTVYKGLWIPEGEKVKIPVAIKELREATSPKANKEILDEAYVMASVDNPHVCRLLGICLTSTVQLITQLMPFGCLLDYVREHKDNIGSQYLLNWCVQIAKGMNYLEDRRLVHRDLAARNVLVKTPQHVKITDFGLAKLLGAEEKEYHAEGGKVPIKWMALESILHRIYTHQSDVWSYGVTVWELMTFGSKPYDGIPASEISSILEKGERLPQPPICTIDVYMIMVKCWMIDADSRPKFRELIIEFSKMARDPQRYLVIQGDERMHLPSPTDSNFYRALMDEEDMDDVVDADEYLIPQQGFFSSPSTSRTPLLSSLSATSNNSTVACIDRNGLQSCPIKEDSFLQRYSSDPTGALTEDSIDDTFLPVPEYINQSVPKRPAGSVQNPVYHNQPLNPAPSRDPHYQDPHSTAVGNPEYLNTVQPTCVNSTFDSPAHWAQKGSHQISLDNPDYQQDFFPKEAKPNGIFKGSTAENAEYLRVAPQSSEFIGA

Assay [8] relates to MCF7. Description: Induction of apoptosis in human MCF7 cells assessed as viable cells at 0.4 uM incubated for 48 hrs by annexin V-FITC and propidium iodide staining based flow cytometry analysis (reference value: 87.7 %). The assay is classed as functional. The settings on record: read-out: Activity.
Assay [9] concerns MCF7. Nature of the assay: Induction of apoptosis in human MCF7 cells assessed as necrotic cells at 0.4 uM incubated for 48 hrs by annexin V-FITC and propidium iodide staining based flow cytometry analysis (reference value: 0.3 %). The assay is classed as functional.
In assay [10] the test system is MCF7. Nature of the assay: Induction of apoptosis in human MCF7 cells assessed as viable cells at 0.2 uM incubated for 48 hrs by annexin V-FITC and propidium iodide staining based flow cytometry analysis (reference value: 87.7 %). The assay is classed as functional. The settings on record: read-out: Activity.
For assay [11], the target named is Phosphatidylinositol 4,5-bisphosphate 3-kinase catalytic subunit beta isoform (Homo sapiens, UniProt P42338). Description: Inhibition of PI3Kbeta (unknown origin) using lipid as substrate incubated for 15 mins followed by substrate addition and measured after 60 mins ADPGloTM reagent based assay. The method, boiled down: (§1)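 ADP-Glo luminescent readout of ADP formed. Isoforms tested: p110α/p85α, p110β/p85α, p120γ and p110δ/p85α, each in PI3K reaction buffer with lipid substrate. Enzyme preincubated with compound for 15 min at room temperature. ADP-Glo reagent added for 40 min, then detection reagent for 40 min. IC50 from normalized nonlinear dose–response fit.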
Sequence of Phosphatidylinositol 4,5-bisphosphate 3-kinase catalytic subunit beta isoform (P42338 whole entry, canonical isoform): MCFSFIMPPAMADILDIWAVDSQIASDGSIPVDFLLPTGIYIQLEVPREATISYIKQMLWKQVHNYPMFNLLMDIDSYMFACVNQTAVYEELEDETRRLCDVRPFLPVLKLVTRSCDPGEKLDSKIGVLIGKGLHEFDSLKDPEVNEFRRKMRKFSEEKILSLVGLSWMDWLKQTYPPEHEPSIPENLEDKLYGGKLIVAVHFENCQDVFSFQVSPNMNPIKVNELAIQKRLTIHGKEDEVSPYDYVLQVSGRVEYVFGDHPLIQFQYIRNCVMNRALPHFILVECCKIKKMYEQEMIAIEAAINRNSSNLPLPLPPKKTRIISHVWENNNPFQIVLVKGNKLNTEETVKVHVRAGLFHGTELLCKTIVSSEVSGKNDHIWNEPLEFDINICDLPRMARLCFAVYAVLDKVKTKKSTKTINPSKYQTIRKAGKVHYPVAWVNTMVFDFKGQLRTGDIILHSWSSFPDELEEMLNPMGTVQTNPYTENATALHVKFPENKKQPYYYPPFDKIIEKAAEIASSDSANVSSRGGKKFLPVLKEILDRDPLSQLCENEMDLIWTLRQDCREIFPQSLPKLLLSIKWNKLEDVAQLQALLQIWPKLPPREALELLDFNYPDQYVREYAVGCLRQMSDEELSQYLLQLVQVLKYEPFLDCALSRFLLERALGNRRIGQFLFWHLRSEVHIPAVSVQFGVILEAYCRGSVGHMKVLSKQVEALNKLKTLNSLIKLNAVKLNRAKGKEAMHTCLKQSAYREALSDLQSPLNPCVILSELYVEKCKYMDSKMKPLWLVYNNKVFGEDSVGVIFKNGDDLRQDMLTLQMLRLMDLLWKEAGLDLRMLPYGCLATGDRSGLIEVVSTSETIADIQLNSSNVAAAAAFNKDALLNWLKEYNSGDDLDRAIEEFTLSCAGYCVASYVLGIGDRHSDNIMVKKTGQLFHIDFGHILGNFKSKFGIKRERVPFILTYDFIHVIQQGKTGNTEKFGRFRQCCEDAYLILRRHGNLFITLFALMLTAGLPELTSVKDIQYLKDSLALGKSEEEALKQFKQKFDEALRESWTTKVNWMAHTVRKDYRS

In assay [12] the target is Phosphatidylinositol 4,5-bisphosphate 3-kinase catalytic subunit alpha isoform (Homo sapiens, UniProt P42336). Description: Inhibition of PI3Kalpha (unknown origin) using lipid as substrate incubated for 15 mins followed by substrate addition and measured after 60 mins ADPGloTM reagent based assay. Summed up:
as §1

Assay [13] concerns MCF7. Description: Induction of apoptosis in human MCF7 cells assessed as late apoptotic cells at 0.2 uM incubated for 48 hrs by annexin V-FITC and propidium iodide staining based flow cytometry analysis (reference value: 9.2 %). The assay is classed as functional.
For assay [14], the system named is MCF7. Nature of the assay: Induction of apoptosis in human MCF7 cells assessed as early apoptotic cells at 0.8 uM incubated for 48 hrs by annexin V-FITC and propidium iodide staining based flow cytometry analysis (reference value: 2.7 %). The assay is classed as functional.
Assay [15] deals with A549. Nature of the assay: Antiproliferative activity against human A549 cells assessed as reduction in cell viability incubated for 72 hrs by SRB assay. The assay is classed as functional, cell-based. The following applies: A549, 72 h. The method, boiled down:
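Cell lines grown at 37 °C in 5% CO₂: A549 in RPMI1640, MCF-7 in DMEM, each with 10% FBS plus penicillin/streptomycin/amphotericin B. Cells exposed to a range of compound concentrations for 72 h, then TCA-fixed and SRB-stained. Growth inhibition = 100 − 100×(OD sample − OD day 0)/(OD negative control − OD day 0). IC50 from non-linear regression of percent growth against concentration.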

Assay [16] deals with MCF7. Nature of the assay: Induction of apoptosis in human MCF7 cells assessed as early apoptotic cells at 0.2 uM incubated for 48 hrs by annexin V-FITC and propidium iodide staining based flow cytometry analysis (reference value: 2.7 %). The assay is classed as functional.

Sequence of Phosphatidylinositol 4,5-bisphosphate 3-kinase catalytic subunit alpha isoform (P42336 whole entry, canonical isoform): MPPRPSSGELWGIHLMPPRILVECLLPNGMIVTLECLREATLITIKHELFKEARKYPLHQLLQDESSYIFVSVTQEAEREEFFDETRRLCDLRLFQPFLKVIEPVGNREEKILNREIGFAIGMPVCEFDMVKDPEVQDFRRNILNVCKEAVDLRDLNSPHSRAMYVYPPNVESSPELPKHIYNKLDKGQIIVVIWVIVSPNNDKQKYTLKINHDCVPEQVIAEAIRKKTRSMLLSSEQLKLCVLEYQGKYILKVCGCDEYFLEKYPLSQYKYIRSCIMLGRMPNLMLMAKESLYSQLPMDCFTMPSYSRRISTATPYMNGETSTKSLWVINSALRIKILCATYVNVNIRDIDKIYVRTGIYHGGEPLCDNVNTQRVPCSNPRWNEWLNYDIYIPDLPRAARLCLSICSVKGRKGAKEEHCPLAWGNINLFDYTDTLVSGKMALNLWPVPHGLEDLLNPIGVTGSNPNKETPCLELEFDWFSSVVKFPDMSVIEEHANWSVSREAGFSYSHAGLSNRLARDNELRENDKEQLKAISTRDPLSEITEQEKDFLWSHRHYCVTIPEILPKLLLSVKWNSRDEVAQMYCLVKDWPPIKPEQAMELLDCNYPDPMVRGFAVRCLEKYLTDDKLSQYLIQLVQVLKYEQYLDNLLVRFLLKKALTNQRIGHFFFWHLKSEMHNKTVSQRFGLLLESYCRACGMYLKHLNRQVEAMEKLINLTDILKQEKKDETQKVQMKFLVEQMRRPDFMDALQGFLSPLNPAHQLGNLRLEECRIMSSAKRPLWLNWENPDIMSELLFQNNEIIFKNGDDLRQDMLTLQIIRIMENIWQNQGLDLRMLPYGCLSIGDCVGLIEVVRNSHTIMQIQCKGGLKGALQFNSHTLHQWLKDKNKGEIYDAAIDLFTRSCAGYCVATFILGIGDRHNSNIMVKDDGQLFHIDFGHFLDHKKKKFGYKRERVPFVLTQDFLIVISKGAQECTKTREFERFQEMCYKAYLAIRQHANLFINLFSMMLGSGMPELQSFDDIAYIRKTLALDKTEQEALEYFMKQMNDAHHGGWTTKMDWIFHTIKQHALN

Regarding `COc1ncc(-c2ccc3ncnc(Nc4cnn(CCO)c4)c3c2)cc1NS(=O)(=O)c1ccc(F)cc1F`, the Activity was determined as 22.7% in [1]; 23.6% in assay [4]; 2.2% in [6]; 2.6% in assay [9]; 20.6% in assay [13]; 4.8% in [14]. Moreover, in [16], the Activity was found to be 2.8%. Besides, the concentration for half-maximal inhibition (IC50) in assay [2] is 60 µM; in assay [7], > 10 µM; in assay [11] it was 0.00299 µM; in assay [12] it was 0.0002 µM; in assay [15], 3.1 µM. In addition, the outcome in assay [3] was Active. For the same compound, the viability at 0.8 µM in assay [5] came out at 70.3%. In assay [8], the viability at 0.4 µM amounted to 70%. Further, in assay [10], the viability at 0.2 µM is 74.7%.

(Values after ChEMBL document CHEMBL4665651, “Design, synthesis, and biological evaluation of some novel 4-aminoquinazolines as Pan-PI3K inhibitors” (Bioorg Med Chem, 2019).)
